Source: ChEMBL document CHEMBL1142319, “New antitumor imidazo[2,1-b]thiazole guanylhydrazones and analogues” (2008)

Experiments:
Assay type in all cases: functional
Conditions in all cases: for TGI: read-out: pTGI (converted)
[1] = system: Cancer cell lines; experiment: Inhibition of human prostate cancer cells
Summary of the method: (§1)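 NCI 60-cell-line panel, with results grouped by tissue subpanel. Compounds dissolved in DMSO and tested at five 10-fold dilutions, top concentration 10^-4 M. Values given as -log molar concentration for 50% growth inhibition (pGI50), total growth inhibition (pTGI) and 50% cell kill (pLC50), with subpanel means calculated.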

[2] = system: Melanoma cell; experiment: Inhibition of human melanoma cells; summary of the method: as §1
[3] = system: Leukemia cell; experiment: Inhibition of human leukemia cells; summary of the method: as §1
[4] = system: Cancer cell lines; experiment: Inhibition of human renal cancer cells; summary of the method: as §1
[5] = system: Cancer cell lines; experiment: Inhibition of human ovarian cancer cells; summary of the method: as §1
[6] = system: Cancer cell lines; experiment: Inhibition of human CNS cancer cells; summary of the method: as §1
[7] = system: Cancer cell lines; experiment: Inhibition of human non-small cell lung cancer cells; summary of the method: as §1
[8] = system: Cancer cell lines; experiment: Inhibition of human colon cancer cells; summary of the method: as §1
[9] = system: Cancer cell lines; experiment: Inhibition of human breast cancer cells; summary of the method: as §1

| SMILES | GI50 [1] [µM] | TGI [1] [µM] | GI50 [2] [µM] | TGI [2] [µM] | GI50 [3] [µM] | GI50 [4] [µM] | TGI [4] [µM] | GI50 [5] [µM] | TGI [5] [µM] | GI50 [6] [µM] | TGI [6] [µM] | GI50 [7] [µM] | TGI [7] [µM] | GI50 [8] [µM] | TGI [8] [µM] | GI50 [9] [µM] | TGI [9] [µM] | TGI [3] [µM] |
| --- | --- | --- | --- | --- | --- | --- | --- | --- | --- | --- | --- | --- | --- | --- | --- | --- | --- | --- |
| N=C(N)N/N=C/c1c(-c2ccc(Cl)c([N+](=O)[O-])c2)nc2sc3ccccc3n12 | 2.29 | 14.8 | 0.708 | 2.75 | 0.138 | 0.832 | 3.89 | 1.1 | 1.95 | 0.447 | 3.02 | 0.676 | 3.8 | 0.339 | 3.63 | 0.741 | 9.55 | – |
| N=C(N)N/N=C/c1c(-c2ccsc2)nc2n1CCS2 | 17.4 | – | 21.9 | – | 19.1 | 28.2 | – | 14.5 | – | 25.1 | – | 28.8 | – | 22.9 | – | 32.4 | – | – |
| Cc1cc(-c2nc3sccn3c2/C=N/NC(=N)N)c(C)s1 | 13.8 | 26.9 | 16.2 | 30.9 | 15.5 | 17.8 | 32.4 | 17.4 | 33.9 | 15.5 | 30.2 | 16.6 | 33.1 | 15.5 | 32.4 | 16.2 | 30.2 | – |
| N=C(N)N/N=C/c1c(-c2cc(Cl)sc2Cl)nc2sccn12 | 1.55 | 6.17 | 2.82 | 7.24 | 1 | 1.62 | 5.75 | 1.1 | 3.55 | 1.12 | 2.82 | 2.69 | 10.7 | 0.977 | 2.34 | 1.66 | 4.27 | 2.14 |
| N=C(N)N/N=C/c1c(-c2ccsc2)nc2sccn12 | 14.8 | 28.8 | 17 | 31.6 | 6.92 | 14.8 | 29.5 | 15.5 | 31.6 | 15.1 | 28.8 | 15.1 | 30.2 | 14.1 | 29.5 | 17.4 | 31.6 | 24 |
| COc1cc([N+](=O)[O-])c(OC)cc1-c1nc2sc(Cl)cn2c1/C=N\NC(=N)N/N=C\c1c(-c2cc(OC)c([N+](=O)[O-])cc2OC)nc2sc(Cl)cn12 | 1.95 | 3.8 | 1.91 | 5.13 | 2.34 | 2.19 | 4.9 | 1.82 | 3.8 | 1.62 | 2.57 | 2.04 | 3.98 | 2.24 | 7.08 | 3.31 | 6.76 | – |
| N=C(N)N/N=C/c1c(-c2cccs2)nc2n1CCS2 | 19.5 | 36.3 | 21.4 | 38 | 18.6 | 22.9 | – | 39.8 | – | 19.1 | 39.8 | 28.8 | – | 17.4 | 38.9 | 17.4 | 40.7 | 38.9 |
| CCOC(=O)c1nc2sc(Cl)cn2c1/C=N\NC(=N)N | 17 | 38.9 | 19.5 | 45.7 | 14.1 | 21.4 | – | 20.9 | – | 19.5 | – | 18.2 | 41.7 | 20.9 | 47.9 | 22.9 | – | 38.9 |
| COc1cc([N+](=O)[O-])c(OC)cc1-c1nc2sc(Cl)cn2c1/C=N\Nc1ccccn1 | 16.2 | – | 33.1 | 46.8 | 9.12 | 13.5 | 30.9 | 20 | 33.1 | 15.5 | 30.2 | 25.7 | – | 44.7 | – | 17.4 | 41.7 | 35.5 |
| Cc1cn2c(/C=N/NC(=N)N)c(-c3cccs3)nc2s1 | 3.02 | 12.3 | 2.24 | 5.89 | 1.82 | 4.27 | 14.1 | 6.46 | 17.4 | 4.27 | 11.7 | 7.76 | 25.1 | 2.57 | 8.13 | 5.75 | 18.6 | 4.07 |
| Cc1cn2c(/C=N/NC(=N)N)c(-c3ccsc3)nc2s1 | 7.59 | 20 | 8.13 | 19.5 | 7.76 | 10.2 | 28.2 | 11 | 27.5 | 6.92 | 19.5 | 13.8 | 41.7 | 5.37 | 20.4 | 7.76 | 22.4 | 46.8 |
| Cc1cn2c(/C=N/Nc3ccccn3)c(-c3ccc(Cl)c([N+](=O)[O-])c3)nc2s1 | 11.7 | 38.9 | 18.2 | 38 | 16.6 | 15.5 | 39.8 | 9.12 | 25.7 | 7.76 | 19.5 | 11.5 | 30.9 | 26.3 | 42.7 | 13.8 | 38.9 | 33.9 |
| N=C(N)N/N=C/c1c(-c2ccc(Cl)c([N+](=O)[O-])c2)nc2ccccn12 | 1.51 | 3.09 | 2.04 | 3.63 | 1.7 | 2.19 | 4.9 | 1.86 | 3.63 | 1.2 | 3.02 | 1.7 | 3.8 | 1.86 | 7.94 | 2.29 | 5.37 | 3.8 |
| Cc1cc(-c2nc3n(c2/C=N/NC(=N)N)CCS3)c(C)s1 | 15.5 | 30.9 | 15.5 | 29.5 | 20.9 | 17.4 | 38 | 24 | 47.9 | 18.6 | 34.7 | 17 | 35.5 | 13.8 | 29.5 | 24 | 41.7 | – |
